In ChEMBL document CHEMBL2375238, “Synthesis and biological evaluation of oleanolic acid derivatives as PTP1B inhibitors” (Eur J Med Chem, 2013) one finds IC50, Imax and Activity data, which are given here for 28 molecules.

As a reminder, the IC50 is the concentration at which inhibition is half-maximal.

Assay [1] has as its target T1, Tyrosine-protein phosphatase non-receptor type 1 (Homo sapiens, UniProt P18031).
T1 sequence (P18031 whole entry): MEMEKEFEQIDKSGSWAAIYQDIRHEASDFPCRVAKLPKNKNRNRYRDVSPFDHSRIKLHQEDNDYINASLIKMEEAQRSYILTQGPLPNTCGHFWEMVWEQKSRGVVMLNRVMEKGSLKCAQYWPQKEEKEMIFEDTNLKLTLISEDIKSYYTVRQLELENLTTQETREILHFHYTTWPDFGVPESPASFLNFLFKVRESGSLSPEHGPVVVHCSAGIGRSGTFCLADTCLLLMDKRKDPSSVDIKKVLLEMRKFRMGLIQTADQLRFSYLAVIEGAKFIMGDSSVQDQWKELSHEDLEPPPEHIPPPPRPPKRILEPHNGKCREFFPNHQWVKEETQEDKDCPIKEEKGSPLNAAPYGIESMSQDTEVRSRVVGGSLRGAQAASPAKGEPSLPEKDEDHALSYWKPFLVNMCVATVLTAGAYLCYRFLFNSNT
Put plainly: Inhibition of PTP1B (unknown origin) expressed in Escherichia coli expression system using p-nitrophenyl phosphate as substrate assessed as release of p-nitrophenol incubated for 10 mins prior to substrate addition measured after 30 mins. In short, it runs like this:
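Native PTP1B purified from E. coli, diluted in 25 mM HEPES, 50 mM NaCl, 2.5 mM EDTA, 0.1% BSA, pH 7.2; inhibitors in DMSO. Enzyme and inhibitor preincubated at 37 °C in 50 mM HEPES, 2.5 mM EDTA, pH 7.0. pNPP then added; stopped after 30 min with 2 M Na2CO3; A405 read. Inhibition from OD against blank and no-inhibitor controls; means of three experiments.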

For assay [2], the target named is T2, Tyrosine-protein phosphatase non-receptor type 1 (Homo sapiens) (UniProt P18031).
T2 sequence (whole entry): T1 sequence (P18031 whole entry)
Put plainly: Inhibition of PTP1B (unknown origin) expressed in Escherichia coli expression system using p-nitrophenyl phosphate as substrate assessed as release of p-nitrophenol at 10 ug/mL incubated for 10 mins prior to substrate addition measured after 30 mins relative to control. In short, it runs like this:
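Native PTP1B was expressed in E. coli, purified, and diluted in 25 mM HEPES, 50 mM NaCl, 2.5 mM EDTA, 0.1% BSA, pH 7.2. Compounds were dissolved in DMSO and preincubated with enzyme in buffer A (50 mM HEPES, 2.5 mM EDTA, pH 7.0) for 10 min at 37 °C. pNPP was then added for 30 min at 37 °C.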

A further assay relates to 3T3-L1. Briefly: Insulin sensitizing activity in mouse 3T3L1 cells assessed as increase in glucose uptake at 10 ug/mL after 50 hrs […] relative to control. Type of assay: functional. The gist of the method: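 3T3-L1 cells were grown in high-glucose DMEM with 10% FBS and, at 90% confluence, differentiated with insulin, dexamethasone and IBMX. After 4 days they were replated, grown 2 days, then made insulin-resistant with low insulin and high dexamethasone for 4 days. Compounds were given in high-glucose medium for 50 h. Supernatant glucose was measured by kit at OD 490 nm, against normal and insulin-resistant controls, in duplicate or triplicate.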
A general note: ELISA stands for enzyme-linked immunosorbent assay.

The target of assay [3] is Tyrosine-protein phosphatase non-receptor type 1 (Homo sapiens) (UniProt P18031). Particulars: 100 ug/mL.

Regarding `CC1(C)CC[C@]2(C(=O)NCCCCCC(=O)O)CC[C@]3(C)C(=CC[C@@H]4[C@@]5(C)CC[C@H](O[C@@H]6O[C@H](CO)[C@@H](O[C@@H]7O[C@H](CO)[C@H](O)[C@H](O)[C@H]7O)[C@H](O)[C@H]6O)C(C)(C)[C@@H]5CC[C@]43C)[C@@H]2C1`, the IC50 in assay [1] came out at 9.21 µM. Also, in assay [2], the Imax is 83.7%. The Activity in the assay with 3T3-L1 amounted to 39.13%.

As to `COC(=O)CCCCCNC(=O)[C@]12CCC(C)(C)C[C@H]1C1=CC[C@@H]3[C@@]4(C)CC[C@H](O[C@@H]5O[C@H](CO)[C@@H](O)[C@H](O)[C@H]5O)C(C)(C)[C@@H]4CC[C@@]3(C)[C@]1(C)CC2`, in assay [2], the Imax stood at 5.82%.

As to `CN(CCOc1ccc(CC2SC(=O)NC2=O)cc1)c1ccccn1` (stereo not given) [ROSIGLITAZONE], the Activity in the assay with 3T3-L1 is 100%. Turning to `COC(=O)CCCCCNC(=O)[C@]12CCC(C)(C)C[C@H]1C1=CC[C@@H]3[C@@]4(C)CC[C@H](O[C@@]5(C(=O)OC)C[C@H](O)[C@@H](NC(C)=O)[C@H]([C@H](O)[C@H](O)CO)O5)C(C)(C)[C@@H]4CC[C@@]3(C)[C@]1(C)CC2`, the Imax in assay [2] worked out at 8.34%. Further, the Activity with 3T3-L1 was -7.74%. As for `CC1(C)CC[C@]2(C(=O)NCCCCCC(=O)O)CC[C@]3(C)C(=CC[C@@H]4[C@@]5(C)CC[C@H](O[C@@H]6O[C@H](C(=O)O)[C@@H](O)[C@H](O)[C@H]6O)C(C)(C)[C@@H]5CC[C@]43C)[C@@H]2C1`, the IC50 in assay [1] came to 0.56 µM. Moreover, the Imax in assay [2] stood at 72%. For the same molecule, the Activity in the assay on 3T3-L1 came to 21.52%. Turning to `COC(=O)CCCCCNC(=O)[C@]12CCC(C)(C)C[C@H]1C1=CC[C@@H]3[C@@]4(C)CC[C@H](O[C@@H]5O[C@H](C(=O)O)[C@@H](O)[C@H](O)[C@H]5O)C(C)(C)[C@@H]4CC[C@@]3(C)[C@]1(C)CC2`, the Imax in assay [2] worked out at 11.8%. As to `CC1(C)CC[C@@]23CC[C@]4(C)[C@@](OC2=O)([C@@H]3C1)[C@@H](O)C[C@@H]1[C@@]2(C)CC[C@H](O[C@H]3O[C@H](C(=O)O)[C@@H](O)[C@H](O)[C@@H]3O)C(C)(C)[C@@H]2CC[C@]14C`, the Imax in assay [2] was determined as 3.72%. With `CC1(C)CC[C@]2(C(=O)NCCCCCC(=O)O)CC[C@]3(C)C(=CC[C@@H]4[C@@]5(C)CC[C@H](O[C@@H]6O[C@H](CO)[C@@H](O)[C@H](O)[C@H]6O)C(C)(C)[C@@H]5CC[C@]43C)[C@@H]2C1`, the Imax in assay [2] came to 57.6%. For the same molecule, the Activity in the assay with 3T3-L1 turned out to be 6.11%. As for `CC1(C)CC[C@@]23CC[C@]4(C)[C@@](OC2=O)([C@@H]3C1)[C@@H](O)C[C@@H]1[C@@]2(C)CC[C@H](O[C@@H]3O[C@H](CO)[C@@H](O[C@@H]5O[C@H](CO)[C@H](O)[C@H](O)[C@H]5O)[C@H](O)[C@H]3O)C(C)(C)[C@@H]2CC[C@]14C`, in assay [2], the Imax amounted to 2.55%. Still for that read-out and setting: the figure for `COC(=O)CCCCCNC(=O)[C@]12CCC(C)(C)C[C@H]1C1=CC[C@@H]3[C@@]4(C)CC[C@H](O[C@@H]5O[C@@H](C)[C@@H](O)[C@@H](O)[C@@H]5O)C(C)(C)[C@@H]4CC[C@@]3(C)[C@]1(C)CC2` is 1.91%; for `COC(=O)CCCCCNC(=O)[C@]12CCC(C)(C)C[C@H]1C1=CC[C@@H]3[C@@]4(C)CC[C@H](O[C@H]5O[C@H](CO)[C@@H](O)[C@H](O)[C@@H]5O)C(C)(C)[C@@H]4CC[C@@]3(C)[C@]1(C)CC2` it is 1.52%. Take `CC1(C)CC[C@]2(C(=O)NCCCCCC(=O)O)CC[C@]3(C)C(=CC[C@@H]4[C@@]5(C)CC[C@H](O[C@H]6O[C@H](CO)[C@@H](O)[C@H](O)[C@@H]6O)C(C)(C)[C@@H]5CC[C@]43C)[C@@H]2C1`: in assay [2], the Imax was 57%. Also, the Activity with 3T3-L1 amounted to 57.55%. On to `COC(=O)CCCCCNC(=O)[C@]12CCC(C)(C)C[C@H]1C1=CC[C@@H]3[C@@]4(C)CC[C@H](O[C@@H]5O[C@H](CO)[C@@H](O[C@@H]6O[C@H](CO)[C@H](O)[C@H](O)[C@H]6O)[C@H](O)[C@H]5O)C(C)(C)[C@@H]4CC[C@@]3(C)[C@]1(C)CC2`, for which, in assay [2], the Imax came out at 3.87%. Take `CC1(C)CC[C@]2(C(=O)NCCCCCC(=O)O)CC[C@]3(C)C(=CC[C@@H]4[C@@]5(C)CC[C@H](O)C(C)(C)[C@@H]5CC[C@]43C)[C@@H]2C1`: the Imax in assay [2] stood at 14.3%. Turning to `CC1(C)CC[C@@]23CC[C@]4(C)[C@@](OC2=O)([C@@H]3C1)[C@@H](O)C[C@@H]1[C@@]2(C)CC[C@H](O[C@@H]3O[C@H](CO)[C@@H](O)[C@H](O)[C@H]3O)C(C)(C)[C@@H]2CC[C@]14C`, the Imax in assay [2] turned out to be 6%. Consider `CC(=O)N[C@H]1[C@H]([C@H](O)[C@H](O)CO)O[C@](O[C@H]2CC[C@]3(C)[C@H]4CC=C5[C@@H]6CC(C)(C)CC[C@]6(C(=O)NCCCCCC(=O)O)CC[C@@]5(C)[C@]4(C)CC[C@H]3C2(C)C)(C(=O)O)C[C@@H]1O`, for which, in assay [2], the Imax was found to be 69%. Also, the Activity in the assay on 3T3-L1 is on record as 10.31%. Take `CC1(C)CC[C@]2(C(=O)NCCCCCC(=O)O)CC[C@]3(C)C(=CC[C@@H]4[C@@]5(C)CC[C@H](O[C@H]6O[C@H](C(=O)O)[C@@H](O)[C@H](O)[C@@H]6O)C(C)(C)[C@@H]5CC[C@]43C)[C@@H]2C1`: the IC50 in assay [1] was 16.1 µM. Besides, the Imax in assay [2] stood at 64.8%. The Activity with 3T3-L1 was determined as 3.91%. Regarding `C[C@@H]1O[C@@H](O[C@H]2CC[C@]3(C)[C@H]4CC=C5[C@@H]6CC(C)(C)CC[C@]6(C(=O)NCCCCCC(=O)O)CC[C@@]5(C)[C@]4(C)CC[C@H]3C2(C)C)[C@@H](O)[C@H](O)[C@@H]1O`, in assay [2], the Imax was 63.2%. In addition, the Activity with 3T3-L1 turned out to be 59.58%. As to `COC(=O)CCCCCNC(=O)[C@]12CCC(C)(C)C[C@H]1C1=CC[C@@H]3[C@@]4(C)CC[C@H](O[C@H]5O[C@H](C(=O)O)[C@@H](O)[C@H](O)[C@@H]5O)C(C)(C)[C@@H]4CC[C@@]3(C)[C@]1(C)CC2`, the IC50 in assay [1] came to 1.91 µM. The Imax in assay [2] was determined as 98.6%. In the case of `CC1(C)CC[C@@]23CC[C@]4(C)[C@@](OC2=O)([C@@H]3C1)[C@@H](O)C[C@@H]1[C@@]2(C)CC[C@H](O[C@H]3O[C@H](CO)[C@@H](O)[C@H](O)[C@@H]3O)C(C)(C)[C@@H]2CC[C@]14C`, the Imax in assay [2] was found to be 2.9%. As to `CC1(C)CC[C@@]23CC[C@]4(C)[C@@](OC2=O)([C@@H]3C1)[C@@H](O)C[C@@H]1[C@@]2(C)CC[C@H](O[C@@H]3O[C@H](C(=O)O)[C@@H](O)[C@H](O)[C@H]3O)C(C)(C)[C@@H]2CC[C@]14C`, in assay [2], the Imax worked out at 16.1%. For `COC(=O)CCCCCNC(=O)[C@]12CCC(C)(C)C[C@H]1C1=CC[C@@H]3[C@@]4(C)CC[C@H](O[C@]5(C(=O)OC)C[C@H](O)[C@@H](NC(C)=O)[C@H]([C@H](O)[C@H](O)CO)O5)C(C)(C)[C@@H]4CC[C@@]3(C)[C@]1(C)CC2`, the Imax in assay [2] was 56%. Besides, the Activity in the assay with 3T3-L1 came out at 9.54%. Turning to `COC(=O)CCCCCNC(=O)[C@]12CCC(C)(C)C[C@H]1C1=CC[C@@H]3[C@@]4(C)CC[C@H](O)C(C)(C)[C@@H]4CC[C@@]3(C)[C@]1(C)CC2`, the Imax in assay [2] came to 4.89%.

On to `COC(=O)CCCCCNC(=O)[C@]12CCC(C)(C)C[C@H]1C1=CC[C@@H]3[C@@]4(C)CC[C@H](O[C@@H]5O[C@H](C(=O)OC)[C@@H](O)[C@H](O)[C@H]5O)C(C)(C)[C@@H]4CC[C@@]3(C)[C@]1(C)CC2`, for which the Imax in assay [2] amounted to 36.7%. Besides, the Activity in the assay on 3T3-L1 is given as 28.29%. For `COC(=O)CCCCCNC(=O)[C@]12CCC(C)(C)C[C@H]1C1=CC[C@@H]3[C@@]4(C)CC[C@H](O[C@H]5O[C@H](C(=O)OC)[C@@H](O)[C@H](O)[C@@H]5O)C(C)(C)[C@@H]4CC[C@@]3(C)[C@]1(C)CC2`, the IC50 in assay [1] was 12.2 µM. Further, the Imax in assay [2] came out at 81.9%. For the same molecule, the Activity in the assay with 3T3-L1 amounted to 39.18%. `C[C@@H]1O[C@@H](O[C@H]2CC[C@]3(C)[C@H]4C[C@H](O)[C@]56OC(=O)[C@@]7(CCC(C)(C)C[C@H]75)CC[C@@]6(C)[C@]4(C)CC[C@H]3C2(C)C)[C@@H](O)[C@H](O)[C@@H]1O`: the Imax in assay [2] is -1.55%. As to `CC(=O)N[C@H]1[C@H]([C@H](O)[C@H](O)CO)O[C@@](O[C@H]2CC[C@]3(C)[C@H]4CC=C5[C@@H]6CC(C)(C)CC[C@]6(C(=O)NCCCCCC(=O)O)CC[C@@]5(C)[C@]4(C)CC[C@H]3C2(C)C)(C(=O)O)C[C@@H]1O`, in assay [2], the Imax was determined as 46%. For the same molecule, the Activity in the assay with 3T3-L1 was -16.69%.

With SODIUM ORTHOVANAD, in assay [3], the Imax was determined as 100%.
